Test results taken from PubChem BioAssay.
Active and inactive are the calls of the source.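 Rule for the calls, unless noted: active = duplicate-averaged activation above buffer control mean plus 5 SD of those controls; inactive = the rest.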

Assays:
[1] = nonspecific flux increase, KCNQ1-free cells – parental CHO cells, counter-screen for KCNQ1 potentiator project (AID 493006); settings: parental CHO-K1 cells, FluxOR thallium flux, at 10 µM; active compounds read high
In short: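 Test system: parental CHO-K1 cells, FluxOR dye-loaded / Probe or stimulus: potassium plus thallium depolarizing stimulus, 5x stock 12.5 mM K2SO4, Tl2SO4 / Timing: overnight 37 °C plating, 90 min dye, 20 min dark compound / Measured by: kinetic thallium-flux fluorescence / Read-out: max-minus-min fluorescence over baseline, percent of buffer-to-R-L3 span / Benchmarks: buffer and R-L3 controls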

[2] = target: Potassium voltage-gated channel subfamily KQT member 1 (Homo sapiens) (UniProt P51787); assay: enhancement of KCNQ1 channel thallium flux – FluxOR thallium flux, CHO cells, duplicates, confirmation (AID 493007;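 active = potentiation averaged over duplicate wells exceeding buffer-only control mean by more than 3 SD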;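 for outcome: cells depolarized by a potassium plus thallium sulfate stimulus after compound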;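 for potentiation: 0% = buffer-only wells and 100% = R-L3 activator control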); settings: KCNQ1 cell line, FluxOR thallium flux fluorescence, at 10 µM; active compounds read high, % of reference activator effect, buffer zero
In short: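 Assay system: CHO cells carrying KCNQ1 | Controls: Buffer and R-L3 controls | Schedule: FluxOR dye loading 90 min, compound exposure 20 min, room temperature | Read-out: Baseline-normalized fluorescence change, percent of buffer-to-R-L3 range | Replicates: Each compound tested in duplicate | Technique: Kinetic thallium influx fluorescence with FluxOR dye, 10 s baseline, 110 s post-stimulus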

[3] = target: Potassium voltage-gated channel subfamily KQT member 2 (Rattus norvegicus) (UniProt O88943); assay: KCNQ2 thallium flux enhancement – KCNQ2-CHO-K1 cells, selectivity assay for KCNQ1 potentiator project (AID 493009;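 active = mean duplicate potentiation above the buffer control mean plus 5 SD of buffer wells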;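 note: assay conditions were tuned for KCNQ1 rather than KCNQ2 modulators; signal is max minus min fluorescence divided by baseline after thallium stimulus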); settings: FluxOR thallium flux fluorescence, at 10 µM; active compounds read high, scaled: buffer 0, activator control 100
[4] = target: Potassium voltage-gated channel subfamily KQT member 1 (Homo sapiens) (UniProt P51787); assay: KCNQ1 activators by electrophysiology – IonWorks patch clamp, KCNQ1-CHO cells, orthogonal assay for KCNQ1 potentiator project, confirmation (AID 493184;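 active = current rise at least 3 SD above the untreated control mean in each of two repeat wells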); settings: automated patch clamp current, at 10 µM
In short: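 Material: KCNQ1-expressing CHO cells; doses: 10 µM final, single point; probe or stimulus: voltage step from -90 mV holding to +40 mV, 2,000 ms; signal: automated voltage clamp, amphotericin B perforated patch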

[5] = target: Potassium voltage-gated channel subfamily E member 1 (Homo sapiens) + Potassium voltage-gated channel subfamily KQT member 1 (Homo sapiens) (UniProt P15382+P51787); assay: KCNQ1-E1 channel activation – thallium flux, CHO-K1 KCNQ1/E1 cells, selectivity assay for KCNQ1 potentiator project, confirmation (AID 493186;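 active = mean duplicate activation above the buffer control mean plus 5 SD of those controls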); settings: FluxOR thallium flux, at 10 µM
In short: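 Test system: CHO-K1 cells with KCNQ1/E1. Times: 90-min dye loading then 20-min compound exposure, both at room temperature. Measured by: kinetic FluxOR thallium-flux fluorescence, 10 s baseline plus 110 s after stimulus. Repeats: duplicate wells per compound.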

Potassium voltage-gated channel subfamily KQT member 2 (Rattus norvegicus), sequence (O88943 whole entry, looked up): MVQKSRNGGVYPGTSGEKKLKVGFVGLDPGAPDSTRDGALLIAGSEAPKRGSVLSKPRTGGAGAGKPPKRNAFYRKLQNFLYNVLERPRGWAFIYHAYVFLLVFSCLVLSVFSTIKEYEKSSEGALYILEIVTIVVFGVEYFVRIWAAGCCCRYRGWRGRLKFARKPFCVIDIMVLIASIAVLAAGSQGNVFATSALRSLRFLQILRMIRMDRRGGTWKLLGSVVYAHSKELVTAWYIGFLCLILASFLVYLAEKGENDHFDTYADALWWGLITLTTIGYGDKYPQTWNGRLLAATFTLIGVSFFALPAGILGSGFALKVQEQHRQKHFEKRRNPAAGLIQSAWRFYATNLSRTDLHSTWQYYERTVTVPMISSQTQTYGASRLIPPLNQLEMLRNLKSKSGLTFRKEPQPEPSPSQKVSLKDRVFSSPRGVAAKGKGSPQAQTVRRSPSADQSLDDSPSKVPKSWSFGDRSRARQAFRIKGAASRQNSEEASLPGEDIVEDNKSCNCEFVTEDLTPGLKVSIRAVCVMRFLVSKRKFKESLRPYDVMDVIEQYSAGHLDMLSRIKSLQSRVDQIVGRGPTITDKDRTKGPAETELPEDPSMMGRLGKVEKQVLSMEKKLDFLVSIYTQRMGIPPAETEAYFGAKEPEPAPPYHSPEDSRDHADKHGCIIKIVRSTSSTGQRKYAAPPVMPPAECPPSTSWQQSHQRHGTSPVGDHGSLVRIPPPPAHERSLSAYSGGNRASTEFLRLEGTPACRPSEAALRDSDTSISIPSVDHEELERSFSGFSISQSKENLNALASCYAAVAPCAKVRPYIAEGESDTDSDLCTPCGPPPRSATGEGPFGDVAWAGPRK
Potassium voltage-gated channel subfamily KQT member 1 (Homo sapiens), sequence (P51787 whole entry, looked up): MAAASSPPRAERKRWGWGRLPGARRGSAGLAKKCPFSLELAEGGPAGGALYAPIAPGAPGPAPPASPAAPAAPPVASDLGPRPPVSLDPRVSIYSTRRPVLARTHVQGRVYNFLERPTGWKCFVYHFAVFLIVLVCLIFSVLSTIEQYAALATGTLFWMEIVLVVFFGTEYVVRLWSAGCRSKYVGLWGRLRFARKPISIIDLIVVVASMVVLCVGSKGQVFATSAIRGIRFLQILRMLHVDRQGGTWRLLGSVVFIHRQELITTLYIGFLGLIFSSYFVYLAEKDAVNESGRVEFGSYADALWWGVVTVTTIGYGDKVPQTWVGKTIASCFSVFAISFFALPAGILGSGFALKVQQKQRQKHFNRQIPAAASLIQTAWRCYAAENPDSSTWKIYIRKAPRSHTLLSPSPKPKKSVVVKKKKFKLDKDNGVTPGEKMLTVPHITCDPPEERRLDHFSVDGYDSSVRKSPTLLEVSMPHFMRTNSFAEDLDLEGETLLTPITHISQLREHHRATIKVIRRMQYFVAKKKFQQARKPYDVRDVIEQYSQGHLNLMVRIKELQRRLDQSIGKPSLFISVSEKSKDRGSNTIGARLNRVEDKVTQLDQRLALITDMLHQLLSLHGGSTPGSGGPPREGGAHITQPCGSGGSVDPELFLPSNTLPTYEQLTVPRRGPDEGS
Potassium voltage-gated channel subfamily E member 1 (Homo sapiens) + Potassium voltage-gated channel subfamily KQT member 1 (Homo sapiens), sequence (P51787 whole entry, looked up): as the sequence (P51787 whole entry, looked up) above

Row | Compound | outcome [1] | outcome [2] | outcome [3] | outcome [4] | outcome [5] | activation [1] | potentiation [2] | potentiation [3]
1 | COc1cccc(CC(=O)N2CCN(Cc3cccc(Cl)c3)CC2)c1 | inactive | inactive | inactive | inactive | – | – | – | –
2 | CCOc1cc(C=C2C(=O)NC(=O)NC2=O)ccc1OS(=O)(=O)c1ccccc1 | inactive | inactive | inactive | inactive | – | – | – | –
3 | O=[N+]([O-])c1ccc(N2CCOCC2)c2ccncc12 | inactive | inactive | inactive | inactive | inactive | – | – | –
4 | CC/C(=C\C=C\[C@@H]1C=C[C@@H]2CCC[C@H]2[C@@H]1C(=O)c1ccc[nH]1)[C@@H]1O[C@@H]([C@@H](C)C(=O)O)CC[C@@H]1C | – | – | – | inactive | – | 499% (active) | 166% (active) | 442% (active)
5 | CC1(C)C[C@H]2C=C(C=O)[C@]3(C=O)C[C@]3(C)[C@H]2C1 | inactive | – | inactive | inactive | inactive | – | 24% (active) | –
6 | CCOP(=S)(OCC)c1ccc(N(C)C)cc1 | inactive | inactive | inactive | inactive | – | – | – | –
7 | Brc1ccc2c(c1)C(OC1CN3CCC1CC3)c1ccccc1CS2 (stereo not given) | inactive | – | inactive | inactive | – | – | 40.5% (active) | –
8 | CCOC(=O)C1C(=O)NC2(C)CC1c1cc(OC)ccc1O2 (stereo not given) | inactive | inactive | inactive | inactive | – | – | – | –
9 | CC1(C)CSC(=NCc2ccccc2)N1 | inactive | – | inactive | inactive | inactive | – | 23% (active) | –
10 | CC1=CC2/C=C(\C)CCC(O)C(O)/C=C/C(=O)C23C(=O)NC(CC(C)C)C3C1C (stereo not given) | inactive | – | inactive | inactive | inactive | – | 23% (active) | –
11 | Nc1ncnc2c1ccn2[C@@H]1O[C@H](CO)[C@@H](O)[C@H]1O | inactive | inactive | inactive | inactive | – | – | – | –
12 | C=C(C)[C@@]12OC3(c4ccccc4)O[C@@H]1C1[C@@H]4O[C@]4(CO)[C@@H](O)[C@]4(O)C(=O)C(C)=C[C@H]4[C@@]1(O3)[C@H](C)[C@H]2OC(=O)/C=C/C=C/c1ccccc1 (stereo not given in full) | inactive | inactive | inactive | inactive | – | – | – | –
13 | Cc1ccccc1-n1c(O)c(/C=N/N2CCOCC2)c(=O)[nH]c1=S | inactive | inactive | inactive | inactive | – | – | – | –
14 | CN1CCN(c2cc(N3CCCC3)c([N+](=O)[O-])cc2F)CC1 | inactive | inactive | inactive | inactive | – | – | – | –
15 | O=c1c(C=NCCN2CCNCC2)c(O)n(C2CCCCC2)c(=O)n1C1CCCCC1 | inactive | inactive | inactive | inactive | inactive | – | – | –
16 | Cc1ccccc1CC(=O)N(CCN(C)C)CC1CCCN(Cc2ccccc2F)C1 (stereo not given) | inactive | inactive | – | inactive | inactive | – | – | –
17 | Cc1ccc(/C=C2/C(=O)NC(=O)N(CCc3ccc(F)cc3)C2=O)o1 | inactive | inactive | inactive | inactive | inactive | – | – | –
18 | CC(=O)OC(C)(C)/C=C/C(=O)C(C)(O)C1[C@H](O)C[C@@]2(C)C3CC=C4C(CC[C@@H](O)C4(C)C)[C@]3(CO)C(=O)C[C@]12C (stereo not given in full) | inactive | inactive | inactive | inactive | inactive | – | – | –
19 | O=C1NC(=O)N(Cc2ccc(F)cc2)C(=O)/C1=C/c1cccs1 | inactive | inactive | inactive | inactive | – | – | – | –
20 | N#Cc1c(N2CCNCC2)nc(-c2ccco2)c2c1CCCC2 | inactive | inactive | inactive | inactive | – | – | – | –
21 | COc1cc(-n2c(=S)[nH]c3ccccc3c2=O)c(Cl)cc1Cl | inactive | inactive | inactive | inactive | – | – | – | –
22 | CCN(CC)C(=O)c1ccc(NC(=O)CSc2nnnn2-c2cc(OC)ccc2OC)cc1 | inactive | inactive | inactive | inactive | – | – | – | –
23 | CN1CCC(c2c[nH]c3ccccc23)C1 (stereo not given) | inactive | inactive | inactive | inactive | – | – | – | –
24 | O=[N+]([O-])c1cccc(C2N3CCCN23)c1 (stereo not given) | inactive | inactive | inactive | inactive | inactive | – | – | –
25 | COc1ccc2c(c1)/C(=C/c1cnc[nH]1)C(=O)N2 | inactive | inactive | inactive | inactive | inactive | – | – | –
26 | COc1ccc(C(=O)OC2CC[C@@]3(C)C4CCC5[C@]6(O)CC(O)[C@@]7(O)C(CN8CC(C)CCC8[C@@]7(C)O)[C@]6(O)C[C@@]53O[C@]24O)cc1OC (stereo not given in full) | inactive | – | – | inactive | inactive | – | 25.5% (active) | 160% (active)
27 | C/C=C(\C)C(=O)N[C@@H](c1ccccc1)[C@@H](O)C(=O)O[C@H]1C[C@@]2(O)[C@@H](OC(=O)c3ccccc3)C3[C@](C)(C(=O)[C@H](OC(C)=O)C(=C1C)C2(C)C)[C@@H](O)C[C@H]1OC[C@@]31OC(C)=O (stereo not given in full) | inactive | inactive | inactive | inactive | inactive | – | – | –
28 | CCOP1(=S)Oc2cc3c(cc2C(C(=O)OC)(C(F)(F)F)O1)OCO3 (stereo not given) | inactive | inactive | inactive | inactive | – | – | – | –
29 | COc1ccc(C2NCc3ccc4c(c3-n3cccc32)OCO4)cc1O (stereo not given) | inactive | inactive | – | inactive | inactive | – | – | –
30 | Cc1c(Cl)cccc1NC(=S)N1CC2CC(C1)c1cccc(=O)n1C2 (stereo not given) | inactive | inactive | – | inactive | – | – | – | –
